Compound activity deposited in PubChem BioAssay by several laboratories.
Shown are actives, neighbours in structure and some others; about 1.9% of the full set was active somewhere.
VIM-2 inh – VIM-2 metallo-beta-lactamase inhibitors, primary screen, biochemical, epi-absorbance readout, Pseudomonas aeruginosa enzyme; inhibition, % at 5.6 µM; 290,000 tested, 0.89% active; AID 1527, 2009; purified VIM-2, nitrocefin hydrolysis, epi-absorbance fluorescence;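 active = inhibition above the mean of all tested compounds plus 3 SD, cutoff set per screening run, cut at about 7.5% in these data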;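 note: red hydrolysis product quenches plate fluorescence so inhibitors raise well fluorescence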
IMP-1 inh – IMP-1 metallo-beta-lactamase inhibitors, primary screen, biochemical, epi-absorbance readout, Pseudomonas aeruginosa enzyme | metallo-beta-lactamase IMP-1 (Pseudomonas aeruginosa) | AID 1556, 2009 | 290,000 tested, 0.45% active | inhibition, % at 5.6 µM | purified IMP-1, nitrocefin hydrolysis, epi-absorbance fluorescence;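 active = inhibition above the mean plus 3 SD of all compounds in the same screening run, cut at about 4.5% in these data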
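System: purified recombinant IMP-1 beta-lactamase. Medium: Zinc- and detergent-supplemented HEPES buffer, pH 7.1. Compound: one 5.6 µM dose […]. Schedule: 15 min preincubation plus 25 min reaction at 25 °C. Technique: Epi-absorbance fluorescence, 480 nm excitation, 530 nm emission.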
T cell HTS – modulators of CD8 T cell-vesicle binding, primary screen, mouse 2C CD8+ T cells, flow cytometry; 2C CD8+ T cell-vesicle binding; stronger effect = lower value; response (vesicle binding), % at 7 µM; 330,000 tested, 0.068% active;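 active = response, share of CD8 T cells binding vesicles, and their 90th percentile fluorescence all below set limits, cut at about 80% in these data, passing the limit was not always enough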;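 note: values below 100% mean blocked vesicle binding to the CD8+ T cells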
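Also added: QL9-peptide-loaded Drosophila micro-vesicles bearing Ld, ICAM-1 and B7-1; Test system: purified 2C TCR transgenic mouse naive CD8+ T cells; Measured by: cytometric PE anti-B7-1 and Alexa647 anti-CD8 signals after 1% paraformaldehyde fixation; Timing: binding step 1.5 h, 37 °C, antibody labelling 20 min, ice.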
pCIP destab – p/CIP-EGFP fusion destabilizers, primary screen, fluorescence, F442A cells; Q05BA5; decrease of EGFP signal, % at 10 µM; 290,000 tested, 0.01% active; 16 h;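 active = EGFP signal decrease of at least 30% at 10 µM or well 3 SD below plate mean, unless failing retest; inactive = the rest, including hits failing retest or dose response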
Target sequence (Q05BA5 1-1403): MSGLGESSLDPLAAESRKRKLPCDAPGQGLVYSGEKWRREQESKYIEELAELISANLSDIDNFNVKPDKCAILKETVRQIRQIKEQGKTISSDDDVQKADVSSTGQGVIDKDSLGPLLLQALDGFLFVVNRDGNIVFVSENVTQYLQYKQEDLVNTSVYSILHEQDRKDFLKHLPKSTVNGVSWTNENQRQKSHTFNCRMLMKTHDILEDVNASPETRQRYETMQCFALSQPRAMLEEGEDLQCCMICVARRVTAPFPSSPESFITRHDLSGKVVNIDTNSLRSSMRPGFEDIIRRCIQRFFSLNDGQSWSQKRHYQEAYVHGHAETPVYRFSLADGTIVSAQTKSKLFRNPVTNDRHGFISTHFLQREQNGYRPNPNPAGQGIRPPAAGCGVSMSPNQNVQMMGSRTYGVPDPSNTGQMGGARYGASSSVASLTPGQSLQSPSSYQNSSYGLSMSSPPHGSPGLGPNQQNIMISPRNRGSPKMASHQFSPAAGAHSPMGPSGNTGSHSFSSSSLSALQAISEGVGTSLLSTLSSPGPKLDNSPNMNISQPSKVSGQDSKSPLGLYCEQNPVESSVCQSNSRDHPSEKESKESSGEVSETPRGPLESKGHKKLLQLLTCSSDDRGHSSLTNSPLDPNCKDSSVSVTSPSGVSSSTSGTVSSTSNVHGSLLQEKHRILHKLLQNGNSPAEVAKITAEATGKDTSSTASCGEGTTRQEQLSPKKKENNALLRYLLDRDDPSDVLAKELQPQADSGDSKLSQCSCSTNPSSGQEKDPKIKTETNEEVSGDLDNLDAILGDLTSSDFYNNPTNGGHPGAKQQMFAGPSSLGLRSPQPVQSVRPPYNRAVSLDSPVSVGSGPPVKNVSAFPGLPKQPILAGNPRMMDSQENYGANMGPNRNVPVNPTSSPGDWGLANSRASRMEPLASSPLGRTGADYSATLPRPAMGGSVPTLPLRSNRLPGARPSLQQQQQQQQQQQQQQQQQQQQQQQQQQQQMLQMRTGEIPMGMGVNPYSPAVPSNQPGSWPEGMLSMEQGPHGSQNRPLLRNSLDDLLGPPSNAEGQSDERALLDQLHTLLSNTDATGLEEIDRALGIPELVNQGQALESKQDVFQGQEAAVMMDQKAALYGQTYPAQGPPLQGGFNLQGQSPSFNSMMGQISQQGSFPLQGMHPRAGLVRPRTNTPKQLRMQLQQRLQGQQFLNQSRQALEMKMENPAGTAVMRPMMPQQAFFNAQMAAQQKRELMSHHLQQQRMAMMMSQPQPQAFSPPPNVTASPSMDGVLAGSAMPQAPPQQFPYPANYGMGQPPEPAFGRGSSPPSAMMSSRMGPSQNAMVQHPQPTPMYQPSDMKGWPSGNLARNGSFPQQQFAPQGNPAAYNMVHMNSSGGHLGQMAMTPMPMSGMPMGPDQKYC
Fh CTSL1 inh – Fasciola hepatica cathepsin L1 inhibitors, primary screen, counter-screen for PFM18AAP inhibitor project, biochemical, QFRET, fluorogenic peptide substrate. recombinant F. hepatica cathepsin L1, Z-Leu-Arg-MCA fluorescence. inhibition, % at 5.96 µM. 300,000 tested, 0.49% active. AID 1906, 2009;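 active = inhibition above the mean of all tested compounds plus 3 SD, set per screening campaign, cut at about 17% in these data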
SUMO HTRF inh – inhibitors of in vitro SUMOylation cascade, primary screen, biochemical, HTRF, uHTS | AID 2006, 2009 | inhibition, % at 35 µM | 290,000 tested, 0.36% active | HTRF SUMOylation assay, SAE1/SAE2 + UBC9; in the data active = inhibition above about 50%, passing the limit was not always enough
A number is an active result; 0 = inactive; ? = inconclusive; - = no result shown.

SMILES	VIM-2 inh	IMP-1 inh	T cell HTS	pCIP destab	Fh CTSL1 inh	SUMO HTRF inh
Cc1cc(C)cc(Oc2coc3cc(O)ccc3c2=O)c1	0	0	0	0	17.3	0
O=C(C1=C(O)C(=O)N(CCc2ccccc2)C1c1cccnc1)c1ccco1 (stereo not given)	0	5.9	0	0	0	0
COC(=O)c1[nH]c2ccccc2c1NC(=O)CN1CCN(c2cccc(OC)c2)C(C)C1 (stereo not given)	0	5.8	0	0	0	0
Cc1ccccc1CSc1nnc([C@@H]2CCCN2)o1	0	5.7	0	0	0	0
CCC(C)[C@H](NC(=O)N1CCn2c1nc1ccccc12)C(=O)NCCc1ccc(OC)c(OC)c1 (stereo not given in full)	0	0	0	0	0	0
CC(=O)Nc1ccccc1NS(=O)(=O)c1cccc([N+](=O)[O-])c1	0	0	0	0	19	0
Cc1cc(C)c(NC(=O)COC(=O)c2ccc([N+](=O)[O-])s2)c(C)c1	0	0	0	0	0	0
CN1CC=C2C(C#N)=C(N)C(C#N)(C#N)[C@H](c3ccoc3)[C@H]2C1	0	0	0	0	0	87.5
COc1ccccc1NC(=O)COC(=O)c1ccc([N+](=O)[O-])s1	0	0	0	0	22	0
O=C(O)CSCC(=O)N1CCN(S(=O)(=O)c2cc(Cl)cc(Cl)c2)CC1	0	0	0	0	0	0
CSCC[C@H](NC(=O)COc1cc2c(c3oc(=O)c(C)c(C)c13)CCC(C)(C)O2)C(=O)O	0	0	0	0	0	0
COc1ccc(C)cc1NC(=O)c1cc2ccccc2o1	0	0	0	0	33.3	0
CCOC(=O)N1CCN(C(=O)CCCCn2c(=S)[nH]c3ccsc3c2=O)CC1	0	0	0	0	0	0
CN(CCCNC(=O)C1CCC(=O)N1Cc1ccccc1Cl)c1ccccc1 (stereo not given)	0	0	0	0	0	0
N[C@@H](Cc1ccccc1)c1nnc(SCc2ccccc2Cl)o1	0	0	0	0	0	0
Cn1nnnc1NCc1ccccc1F	0	0	0	0	0	0
CCOC(=O)N1CCN(C(=O)c2ccc3c(c2)N(C)C(=O)/C(=C\c2ccc(OCC)c(OC)c2)S3)CC1	0	0	0	0	20	0
COc1ccc(C(Cl)=C(c2ccc(OC)cc2)c2ccc(OC)cc2)cc1	0	11.8	0	0	0	0
O=C(Nc1cccc(Cl)c1)NC1CC2CCC(C1)N2Cc1cccs1 (stereo not given)	0	0	0	0	0	0
CCN(C(=O)Cn1c(=O)oc2ccccc21)c1cccc(C(F)(F)F)c1	0	0	52	0	0	0
CCCCCn1c(=O)[nH]c2cc(C(=O)NCCCN(C)Cc3ccccc3)ccc2c1=O	0	0	0	0	0	0
CN(CC(=O)Nc1ccccc1Cl)C(=O)COC(=O)c1ccc([N+](=O)[O-])s1	-	-	0	-	-	-
O=C(CN1C(=O)C(c2ccccc2)Oc2cccnc21)NCc1ccccc1F (stereo not given)	0	53.6	0	0	0	0
COc1ccc(-n2ccnc(SCC(=O)NC3CCCC3)c2=O)cc1OC	-	-	0	-	0	-
CCOc1ccc(/C(O)=C/C(=O)C(=O)Nc2ccc(S(=O)(=O)NC(C)=O)cc2)cc1	0	0	0	0	0	0
SMILES	VIM-2 inh	IMP-1 inh	T cell HTS	pCIP destab	Fh CTSL1 inh	SUMO HTRF inh
Cc1ccccc1C(=O)N1CCc2c([nH]c3ccccc23)C1C(F)(F)F (stereo not given)	0	0	0	0	0	0
O=C(CCC1N=C2c3ccccc3N=C(SCC(=O)NCC3CCCO3)N2C1=O)NCc1ccc(F)cc1 (stereo not given)	0	0	0	0	0	0
C=CCN1C(=O)C2(OCCCO2)c2cc(C)ccc21	0	0	0	0	0	0
CCN(CC)C(=O)CSc1nc(O)c(Cc2ccccc2)c(=O)n1-c1ccc(C)cc1	0	0	0	0	0	0
Cc1oc2c(c1C(=O)c1ccccc1)C(=O)C(=O)c1ccccc1-2	0	0	0	0	0	93
N#C/C=C1/NC(=O)c2ccccc2S1	9.1	0	0	0	0	0
Cc1ccc(OCCCCn2cnc3ccccc32)c(C)c1	0	6.6	0	0	0	0
Brc1ccccc1OCCN1CCCC1	-	-	0	-	0	-
O=S(=O)(c1ccc(-c2ccon2)s1)N1CCN(c2ccccn2)CC1	0	79	0	0	0	0
COCCN(C(=O)COC(=O)CCC1CCCC1)c1c(N)n(Cc2ccccc2)c(=O)[nH]c1=O	-	-	0	-	0	-
COC(=O)c1cc(OC)c(OC)cc1NC(=O)C(C)c1ccc([N+](=O)[O-])cc1 (stereo not given)	0	0	0	0	0	0
Clc1ccc(C2Nc3cccc4cccc(c34)N2)cc1Cl	0	6.1	0	0	0	0
Cc1ccc(S(=O)(=O)N2C(=S)SCC2(C)C)cc1	0	5.4	-	0	-	0
O=C(COC(=O)c1cccc(C(F)(F)F)c1)NCc1ccccc1	0	0	0	0	0	0
O=C(CNC(=O)C12CC3CC(CC(C3)C1)C2)OCc1ccc(F)cc1Cl	-	-	0	-	-	-
Cc1cc(C)c2c(=O)cc(C(F)F)oc2c1	0	0	0	0	17	0
O=c1oc2c(O)c(O)cc3c(=O)oc4c(O)c(O)cc1c4c23	0	6.1	0	0	0	?
COc1ccc(CNC(=O)CN2C(=O)C(c3ccccc3)Oc3cccnc32)cc1 (stereo not given)	0	0	0	0	0	0
Cn1c2ccccc2c(=O)n2c(=O)c3ccccc3cc12	0	0	0	0	107	-
CCc1ccc(S(=O)(=O)/N=C2/C=C(Sc3ncn[nH]3)C(=O)c3ccccc32)cc1	0	0	0	0	100	92
Cc1ccc(OCC(=O)N2CCOCC2)cc1C	0	0	0	0	0	0
CCN(C(=S)Nc1cccnc1)c1ccccc1	0	0	0	0	0	0
O=C(O)[C@@H]1CSC2c3ccccc3C(=O)N21 (stereo not given in full)	0	25.3	0	0	0	0
CCOC(=O)C(=CNc1cc(Cl)c(-c2ccco2)c(Cl)c1)C(=O)OCC	0	6.1	0	0	0	0
Cn1cc(-c2nnc(-c3ccccc3)o2)c2ccccc21	0	4.9	0	0	0	0
NS(=O)(=O)c1ccc(NC(=O)COC(=O)/C(=C/c2cccs2)c2cccs2)cc1	0	0	0	0	0	0
CCOC(=O)c1cnc(-n2nc(C)cc2C)nc1NCCO	0	0	0	0	0	0
CC(=O)c1ccc(NC(=O)c2ccc(NC(=O)c3ccco3)cc2)cc1	0	19	0	0	0	0
CC(=O)N1CCc2cc(Br)cc(S(=O)(=O)CCC(=O)N3CCN(c4ccccn4)CC3)c21	0	0	0	0	21	0
